Results taken from ChEMBL document CHEMBL4038334, “Coumarin versus Chromone Monoamine Oxidase B Inhibitors: Quo Vadis?” (J Med Chem, 2017).

Assays:
[1] = molecular target: T1, Amine oxidase [flavin-containing] B (Homo sapiens, UniProt P27338); experiment: biochemical; assay type: cell-based
T1 sequence (P27338 whole entry): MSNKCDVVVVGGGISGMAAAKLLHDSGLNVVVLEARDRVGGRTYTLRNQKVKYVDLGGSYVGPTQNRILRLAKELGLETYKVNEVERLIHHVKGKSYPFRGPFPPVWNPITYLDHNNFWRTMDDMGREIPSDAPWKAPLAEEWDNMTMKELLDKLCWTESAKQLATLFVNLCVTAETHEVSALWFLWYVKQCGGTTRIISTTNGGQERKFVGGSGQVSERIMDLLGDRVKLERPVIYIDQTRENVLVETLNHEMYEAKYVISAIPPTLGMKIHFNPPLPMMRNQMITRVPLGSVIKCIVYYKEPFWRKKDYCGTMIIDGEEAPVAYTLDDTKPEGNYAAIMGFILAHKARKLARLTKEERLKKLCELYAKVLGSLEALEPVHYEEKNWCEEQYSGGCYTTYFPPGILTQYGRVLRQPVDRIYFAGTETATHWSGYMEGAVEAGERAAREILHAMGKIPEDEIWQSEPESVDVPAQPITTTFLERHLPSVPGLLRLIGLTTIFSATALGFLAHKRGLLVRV

[2] = molecular target: T2, Amine oxidase [flavin-containing] A (Homo sapiens, UniProt P21397); experiment: Inhibition of human recombinant microsomal MAOA expressed in baculovirus infected BTI-TN-5B1- 4 cells using p-tyramine as substrate assessed as decrease in H2O2 production at 100 uM after 15 mins by amplex red-based fluorescence assay; conditions: 0.25 h
T2 sequence (P21397 whole entry): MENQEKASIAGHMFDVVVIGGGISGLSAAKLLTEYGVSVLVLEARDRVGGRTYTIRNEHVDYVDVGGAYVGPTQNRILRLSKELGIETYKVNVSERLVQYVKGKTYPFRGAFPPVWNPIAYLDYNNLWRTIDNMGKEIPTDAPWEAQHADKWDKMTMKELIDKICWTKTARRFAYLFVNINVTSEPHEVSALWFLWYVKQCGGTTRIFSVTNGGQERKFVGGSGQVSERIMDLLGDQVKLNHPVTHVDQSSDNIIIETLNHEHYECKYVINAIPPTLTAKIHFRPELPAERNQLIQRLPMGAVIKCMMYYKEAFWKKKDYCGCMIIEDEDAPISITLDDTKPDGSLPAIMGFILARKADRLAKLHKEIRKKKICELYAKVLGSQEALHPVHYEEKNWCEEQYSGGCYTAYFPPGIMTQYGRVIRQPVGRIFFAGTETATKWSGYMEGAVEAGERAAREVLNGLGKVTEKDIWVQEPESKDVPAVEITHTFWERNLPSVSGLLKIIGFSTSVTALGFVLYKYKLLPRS

Homo sapiens = species: Homo sapiens; experiment: Selectivity index, ratio of IC50 for human recombinant microsomal MAOA to IC50 for human recombinant microsomal MAOB
[3] = molecular target: T1, Amine oxidase [flavin-containing] B; experiment: Noncompetitive inhibition of human recombinant microsomal MAOB expressed in baculovirus infected BTI-TN-5B1- 4 cells using p-tyramine as substrate assessed as decrease in H2O2 production by Lineweaver-Burk plot analysis
Procedure, shortened: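 Substrate-dependent kinetic experiments on hMAO-B. Inhibition mode was read from Lineweaver-Burk plots, and Ki was calculated from the corresponding Dixon plots.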

[4] = molecular target: T1, Amine oxidase [flavin-containing] B; experiment: Binding affinity to human recombinant microsomal MAOB expressed in baculovirus infected BTI-TN-5B1- 4 cells assessed as decrease in H2O2 production at 12.5 nM after 15 mins by amplex red-based fluorescence assay; conditions: 0.25 h, 0.0125 µM
[5] = molecular target: T1, Amine oxidase [flavin-containing] B; experiment: Reversible inhibition of human recombinant microsomal MAOB expressed in baculovirus infected BTI-TN-5B1- 4 cells assessed as decrease in H2O2 production at 12.5 nM after 60 mins by amplex red-based fluorescence assay; conditions: 1 h, 0.0125 µM
[6] = molecular target: T1, Amine oxidase [flavin-containing] B; experiment: Reversible inhibition of human recombinant microsomal MAOB expressed in baculovirus infected BTI-TN-5B1- 4 cells assessed as decrease in H2O2 production at 40 nM after 15 mins by amplex red-based fluorescence assay; conditions: 0.25 h, 0.04 µM

Compound | IC50 [1] | inhibition (INH) [2] | Ratio IC50 (Homo sapiens) | Ki [3] | Activity [4] | inhibition (INH) [5] | inhibition (INH) [6]
COc1ccc2occ(C(=O)Nc3ccc(Cl)cc3)c(=O)c2c1 | 10.3 nM | Not Active | > 9700 | – | – | – | –
Cc1cccc(NC(=O)c2coc3ccc(C)cc3c2=O)c1 | 17.1 nM | Not Active | > 5850 | – | – | – | –
COc1ccc2occ(C(=O)Nc3cccc(Cl)c3)c(=O)c2c1 | 3.94 nM | Not Active | > 25400 | – | – | – | –
COc1ccc2occ(C(=O)Nc3ccc(C)cc3)c(=O)c2c1 | 211 nM | Not Active | > 474 | – | – | – | –
Cc1ccc2oc(=O)c(C(=O)Nc3ccc(O)cc3)cc2c1 | 622 nM | Not Active | > 161 | – | – | – | –
Cc1ccc2oc(=O)c(C(=O)Nc3cccc(O)c3)cc2c1 | 45.4 nM | Not Active | > 2200 | – | – | – | –
Cc1ccc(NC(=O)c2coc3ccc(C)cc3c2=O)cc1 | 152 nM | Not Active | > 660 | – | – | – | –
Cc1ccc2oc(=O)c(C(=O)Nc3cccc(Cl)c3)cc2c1 | 5.07 nM | Not Active | > 19700 | 1.17 nM | Active | Active | –
C[C@H](NCc1ccc(OCc2cccc(F)c2)cc1)C(N)=O [SAFINAMIDE] | – | Not Active | – | – | – | – | Active
COc1ccc2oc(=O)c(C(=O)Nc3cccc(C)c3)cc2c1 | 47.2 nM | Not Active | > 2120 | – | – | – | –
Cc1ccc2occ(C(=O)Nc3ccc(O)cc3)c(=O)c2c1 | 513 nM | Not Active | > 195 | – | – | – | –
COc1ccc2occ(C(=O)Nc3ccccc3)c(=O)c2c1 | 41.8 nM | Not Active | > 2390 | – | – | – | –
Cc1ccc2oc(=O)c(C(=O)Nc3ccc(Cl)cc3)cc2c1 | 11.1 nM | Not Active | > 9030 | – | – | – | –
COc1ccc2oc(=O)c(C(=O)Nc3cccc(O)c3)cc2c1 | 229 nM | Not Active | > 447 | – | – | – | –
Cc1ccc2oc(=O)c(C(=O)Nc3ccccc3)cc2c1 | 15.3 nM | Not Active | > 6530 | – | – | – | –
COc1ccc2oc(=O)c(C(=O)Nc3cccc(Cl)c3)cc2c1 | 9.03 nM | Not Active | > 11100 | – | – | – | –

Further lines, results first:

IC50 [1] | inhibition (INH) [2] | Ratio IC50 (Homo sapiens) | Ki [3] | Activity [4] | inhibition (INH) [5] | inhibition (INH) [6] | Compound
4.2 nM | Not Active | > 23800 | 2.69 nM | Active | Active | – | Cc1ccc2occ(C(=O)Nc3cccc(Cl)c3)c(=O)c2c1
5.95 nM | Not Active | > 16800 | – | – | – | – | COc1ccc2oc(=O)c(C(=O)Nc3ccccc3)cc2c1
674 nM | Not Active | > 148 | – | – | – | – | COc1ccc2occ(C(=O)Nc3ccc(O)cc3)c(=O)c2c1
78.2 nM | Not Active | > 1280 | – | – | – | – | Cc1ccc2occ(C(=O)Nc3cccc(O)c3)c(=O)c2c1
18.9 nM | Not Active | > 5290 | – | – | – | – | COc1ccc2oc(=O)c(C(=O)Nc3ccc(Cl)cc3)cc2c1
21.4 nM | Not Active | > 4680 | – | – | – | – | Cc1ccc2occ(C(=O)Nc3ccccc3)c(=O)c2c1
21.8 nM | Not Active | > 4590 | – | – | – | – | COc1ccc2occ(C(=O)Nc3cccc(C)c3)c(=O)c2c1
13.9 nM | Not Active | > 7190 | – | – | – | – | Cc1ccc(NC(=O)c2cc3cc(C)ccc3oc2=O)cc1
19.4 nM | Not Active | > 5150 | – | – | – | – | COc1ccc2oc(=O)c(C(=O)Nc3ccc(C)cc3)cc2c1
7.52 nM | Not Active | > 13300 | – | – | – | – | Cc1cccc(NC(=O)c2cc3cc(C)ccc3oc2=O)c1
113 nM | Not Active | > 881 | – | – | – | – | COc1ccc2occ(C(=O)Nc3cccc(O)c3)c(=O)c2c1
45.4 nM | Not Active | > 2200 | – | – | – | – | Cc1ccc2occ(C(=O)Nc3ccc(Cl)cc3)c(=O)c2c1
– | Not Active | – | – | – | – | – | COc1ccc2oc(=O)c(C(=O)Nc3ccc(O)cc3)cc2c1
